Source: paper PMC9017786 (Peptide science (Hoboken, N.J.), 2020)

Assay: Transmission electron microscopy of the peptide assemblies
Assay type: physicochemical
Conditions: TEM; after ALP 1 U/mL, 1.0 wt% in PBS buffer pH 7.4, 24 hours, 37 °C
Method in brief: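 Phosphopeptide (1.0 wt% total, pH 7.4 PBS) was dephosphorylated with alkaline phosphatase (1 U/mL) for 24 h at 37 °C. Samples went onto 400 mesh copper grids coated with continuous carbon film (~35 nm), were stained with uranyl acetate and air-dried, then imaged by TEM. Nanofiber width was measured from the images.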

Nap-wwy [compound 1]
Diameter (width) of the nanofibers: 7 ± 2 nm
